Screening results: PubChem BioAssay, several laboratories
This is a sample that favours compounds with a hit; in the whole collection about 0.86% have one here.
hiPSC survival = hiPSC single-cell survival enhancement; survival enhancement, % at 20 µM; actives 0.044% (n = 360,000); AID 602274; ATPlite luminescence; 100% = ROCK inhibitor wells, 0% = DMSO; in the data active means survival enhancement above about 18%;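 further: cells exposed to compounds for 16 hours before the ATP read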
APJ antag = antagonists of human APJ apelin receptor | actives 0.32% (n = 330,000) | CHO-K1 APJ beta-arrestin complementation, luminescence | P35414 | inhibition, % at 20 µM;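 active means inhibition above about 40% at 20 µM, limit read from the data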;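 further: cells challenged with 10 nM apelin-13 agonist together with compound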
Target sequence (P35414 whole entry, looked up): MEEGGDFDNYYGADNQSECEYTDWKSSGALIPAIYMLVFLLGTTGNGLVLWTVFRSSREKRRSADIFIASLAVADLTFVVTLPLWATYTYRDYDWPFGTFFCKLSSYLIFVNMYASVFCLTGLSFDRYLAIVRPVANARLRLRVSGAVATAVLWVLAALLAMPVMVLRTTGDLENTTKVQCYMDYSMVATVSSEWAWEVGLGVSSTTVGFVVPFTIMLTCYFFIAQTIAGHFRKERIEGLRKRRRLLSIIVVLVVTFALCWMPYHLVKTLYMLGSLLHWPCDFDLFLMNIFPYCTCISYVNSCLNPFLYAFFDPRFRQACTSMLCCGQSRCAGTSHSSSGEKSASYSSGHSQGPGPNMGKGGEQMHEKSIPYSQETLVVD
APJ ag = activates the human apelin receptor APJ; P35414; CHO-K1 APJ PathHunter beta-arrestin, luminescence; 0% DMSO wells, 100% apelin; activation, % at 20 µM; actives 0.11% (n = 330,000);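 active means activation more than six SD over the plate average, tested at 20 µM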
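system = engineered CHO-K1 APJ arrestin reporter cells | input = 1000 cells per well | timing = overnight seeding, 90 min compound at 25 °C, 1 h detection | measured by = enzyme-fragment complementation luminescence | read-out = beta-arrestin recruitment to APJ as agonist activity, luminescent signal | control set = negative DMSO alone, positive Apelin-13 at 10 nM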
DAGLB inh = blocks human DAGLB lipase activity | Q8NCG7 | inhibition, % at 5.17 µM | actives 0.059% (n = 340,000) | AID 504411 | HEK293T DAGLB membrane lysate, EnzChek fluorogenic substrate; in the data active means inhibition above about 34%
CCR6 antagonist = CCR6 (human) receptor antagonism; P51684; CHO-K1 CCR6 PathHunter beta-arrestin, luminescence, CCL20-stimulated; inhibition, % at 20 µM; actives 0.49% (n = 340,000); AID 493098;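 active means compounds whose inhibition of the agonist-driven luminescence signal at 20 µM reaches about 50%, limit read from the data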;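 further: cells stimulated with CCL20 at 14 nM final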
CXCR6 block = CXCR6 (human) receptor inhibition; O00574; CHO-K1 PathHunter CXCR6 beta-arrestin, luminescence; inhibition, % at 20 µM; actives 0.36% (n = 360,000); AID 602244; in the data active means inhibition above about 34%, passing the limit was not always enough;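 further: antagonist mode with CXCL16 agonist at 10 nM final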
Target sequence (O00574 whole entry, looked up): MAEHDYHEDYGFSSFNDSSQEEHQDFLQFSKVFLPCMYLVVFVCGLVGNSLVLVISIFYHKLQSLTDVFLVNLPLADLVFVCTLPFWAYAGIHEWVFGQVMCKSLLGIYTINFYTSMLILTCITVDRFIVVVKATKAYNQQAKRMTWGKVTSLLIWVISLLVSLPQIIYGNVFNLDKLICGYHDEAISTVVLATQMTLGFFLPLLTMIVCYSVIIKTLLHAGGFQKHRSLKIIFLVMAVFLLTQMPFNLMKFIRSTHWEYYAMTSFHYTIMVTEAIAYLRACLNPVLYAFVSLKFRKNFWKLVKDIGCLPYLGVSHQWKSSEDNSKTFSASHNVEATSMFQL
Large screens that a line does not name were inactive.

O=C1CC(=O)OC(c2ccc([N+](=O)[O-])cc2)O1	CXCR6 block 50 (no result: APJ antag, APJ ag, CCR6 antagonist)
Cc1nnc2n(C3CCCCC3)c(=O)c3c4c(sc3n12)COC(C)(C)C4	hiPSC survival 21
COc1ccc(CN2CN(c3ccc(Cl)cc3)C(=O)N(n3cnnc3)C2)cc1	CXCR6 block 44.3
CC1(C)Cc2c(C#N)c(NCC3CCCO3)nc(-c3ccco3)c2CO1 (stereo not drawn)	hiPSC survival 19.6
COc1cc(/C=N/N=C(N)N)ccc1OCc1ccccc1Cl	APJ ag 22
COc1ccc(CN(C)c2ncnc3sccc23)c(OC)c1OC	none
O=C(C[n+]1cccc(/C=N/O)c1)NC(=O)Nc1ccccc1	none (no result: APJ antag, APJ ag, DAGLB inh, CCR6 antagonist)
COC(=O)CSc1nnc([C@H](Cc2ccccc2)NC(=O)OC(C)(C)C)o1	none
O=C(NCc1ccccc1)c1ccc(-c2cn[nH]c2)c2ccoc12	hiPSC survival 107 (no result: APJ antag, APJ ag, DAGLB inh, CCR6 antagonist)
O=C(Nc1ccc(CN2CCOCC2)cc1)c1ccc(N2CCCC2)c([N+](=O)[O-])c1	none
C#CCOc1ccc(/C=C2\SC(=S)N(Cc3cccnc3)C2=O)cc1	none
O=C(COC(=O)Cc1ccc(Cl)cc1)Nc1ccc2[nH]c(=O)[nH]c2c1	none
CCCCCCN1C[C@@H](O)[C@H](n2cc(COC(=O)c3ccccc3)nn2)C[C@@H]1c1ccc(C)cc1	none (no result: APJ antag, APJ ag, CCR6 antagonist)
COc1c(Cl)cnn(-c2ccc(C)cc2)c1=O	hiPSC survival 26.9
CCSC1=NC(C)(C)C=C(/C=C/c2ccc(Cl)cc2Cl)N1	CCR6 antagonist 66.4
O=C(CN1CCN(S(=O)(=O)c2ccc(Br)cc2)CC1)Nc1ccc2c(c1)OCO2	CXCR6 block 62
C=CCOC(=O)C(C#N)c1nc2ccccc2nc1N1CCN(c2ccccc2OC)CC1 (stereo not drawn)	CCR6 antagonist 52.4
CCOc1ccc(C(=O)NC(=S)Nc2ccc(NC(=O)c3ccco3)c(C)c2)cc1[N+](=O)[O-]	CCR6 antagonist 50
CC(=O)NC(=S)Nc1sc2c(c1C(N)=O)CCC(C)C2 (stereo not drawn)	CXCR6 block 39
COc1cc(/C=C2/C(=O)N(c3ccc([N+](=O)[O-])cc3)N=C2N2CCOCC2)ccc1O	CCR6 antagonist 55.2
O=C(c1cc(-c2ccccc2)n[nH]1)N1CCc2c([nH]c3ccccc23)C1c1ccccn1 (stereo not drawn)	none
O=c1oc(-c2cccc(Cl)c2)nc2c1cnn2-c1ccccc1	none
COc1cc2c3c(c1)C(C)=CC(C)(C)N3C(=O)C2=O	none
CC1(C(=O)NS(=O)(=O)Cc2ccccc2C(F)(F)F)CCN1C(=O)c1ccco1 (stereo not drawn)	none (no result: APJ antag, APJ ag, DAGLB inh, CCR6 antagonist)
Cc1ccc2nc(Cl)c3nnnn3c2c1	hiPSC survival 29.5
CCCCOc1ccc(C(=O)NCC(=O)OCCCOC(=O)CNC(=O)c2ccc(OCCCC)cc2)cc1	none (no result: APJ antag, APJ ag, CCR6 antagonist)
COC1=C(Br)C(=O)c2nc(C)ccc2C1=O	CXCR6 block 44 (no result: APJ antag, APJ ag, CCR6 antagonist)
COC(=O)[C@@]1(Cc2ccc(OC)cc2)[C@H]2c3cc(C(=O)N4CCCC4)n(Cc4ccc(C)c(F)c4F)c3C[C@H]2CN1C(=O)c1ccccc1	none (no result: APJ antag, APJ ag, DAGLB inh, CCR6 antagonist)
O=c1oc(-c2ccccc2F)nc2c1cnn2-c1ccccc1	CCR6 antagonist 51.9
COc1ccc(Nc2nc3c(C)cccc3cc2C#N)c(OC)c1	none
CC1CCN(S(=O)(=O)c2ccc3c(c2)NC(=O)CS3)CC1	none
Cn1c2ccccc2c2ccc3c(c21)C(=O)C=CC3=O	CCR6 antagonist 109, CXCR6 block 70 (no result: APJ antag, APJ ag)
CC(=O)OC(C)C1C2=C(C(=O)CC1(C)O)C(=O)c1c(ccc(-c3ccc4c(c3O)C(=O)C3=C(C4=O)C(C(C)OC(C)=O)C(C)(O)CC3=O)c1O)C2=O (stereo not drawn)	CCR6 antagonist 51.6 (no result: APJ antag, APJ ag)
O=C1S/C(=C/c2ccc(N3CCOCC3)o2)C(=O)N1Cc1ccc(F)cc1	none
C=CCn1c(N)c(C(=O)OC(C)(C)C)c2nc3ccccc3nc21	APJ antag 49.8
CCOC(=O)C1(Cc2cccc(Cl)c2)CCCN(C(=O)c2cnn(CC)c2)C1 (stereo not drawn)	none
CCCC(CCC(=O)Nc1ccn(-c2ccccc2)n1)C(=O)O (stereo not drawn)	none
O=[N+]([O-])c1ccc(O)c(N=Cc2sc3ccccc3c2O)c1	CCR6 antagonist 53.5 (no result: APJ antag, APJ ag)
O=C1/C(=C/c2ccc(O)cc2)SC(=S)N1Cc1cccnc1	APJ antag 47
O=S1(=O)C=C(Sc2nc3ccccc3s2)c2ccccc21	CCR6 antagonist 72 (no result: hiPSC survival, DAGLB inh, CXCR6 block)
Cc1cccc(OCCN2C(=O)C(=O)c3cccc(C)c32)c1	none
Cc1ccccc1C(=O)Nc1cccc(C(=O)N/N=C/c2cc(Cl)cc([N+](=O)[O-])c2O)c1	CCR6 antagonist 71
COc1ccc(CCNC(=O)c2ccc(S(=O)(=O)N3CCCCC3)cc2)cc1	none
COc1cc2ccccc2cc1C(=O)Nc1ccc(N2CCN(C)CC2)cc1	none
Cc1csc(N/N=C/c2ccccn2)n1	CCR6 antagonist 60.3
Cc1[nH]c2ccccc2c1/C=N/Nc1ccccc1[N+](=O)[O-]	APJ antag 43.1
CC(C)c1ccc(O)c(NC(=S)NC(=O)c2ccc3c(c2)OCO3)c1	CXCR6 block 45 (no result: CCR6 antagonist)
Cc1ccc2c(c1Br)/C(=N/N1C(=O)c3ccccc3C1=O)C(=O)N2	none
CCCN(CC(=O)Nc1ccccc1OC)C(=O)c1ccc(=O)[nH]c1	none
CCOC(=O)CSC1=NC(=O)/C(=C\c2ccc(OC(C)=O)cc2)S1	CCR6 antagonist 77.8
Cc1onc(-c2ccccc2)c1-c1nnc(-c2ccccc2C(F)(F)F)o1	none
CN1CCN(S(=O)(=O)c2ccc3c(c2)oc(=O)n3C)CC1	none
CC(C)(C)c1cc(NC(=O)C2(C)CCN2C(=O)C2(c3ccccc3)CCCC2)no1 (stereo not drawn)	none (no result: APJ antag, APJ ag, DAGLB inh, CCR6 antagonist)
Cc1nc(NNC(=O)c2ccc([N+](=O)[O-])cc2)cc(-c2ccccc2)n1	CCR6 antagonist 58.2
COc1ccc(/C=C2\SC(=S)N(CC(=O)NC3C=CS(=O)(=O)C3)C2=O)cc1 (stereo not drawn)	none
CN(C)CC1CCC/C(=C\c2ccc(OC(=O)/C=C/c3ccccc3)cc2)C1=O (stereo not drawn)	CCR6 antagonist 62 (no result: APJ antag, APJ ag)
O=C(NCCCN1CCCCCC1)c1ccc(CS(=O)(=O)Cc2ccccc2F)o1	hiPSC survival 28 (no result: APJ antag, APJ ag)
N#CC(=C1C=CC(=NO)C(Cl)=C1)c1ccc(Cl)cc1	CCR6 antagonist 67.0 (no result: APJ antag, APJ ag)
O=C(CNc1ccc(Cl)cc1)c1ccc(Br)cc1	APJ antag 83, CCR6 antagonist 62
